Data taken from the RNAGym collection of RNA variant scans (doi:10.1038/s41586-018-0170-7).

B1: tRNA (parent)
chain: GUUCCGUUGGCGUAAUGGUAACGCGUCUCCCUCCUAAGGAGAAGACUGCGGGUUCGAGUCCCGUACGGAACG

Variants of: B1
Test: yeast fitness, log relative to wild type (ln ratio); higher = fitter; tRNA-Arg(CCU), competitive growth, 37 C, 1 M NaCl
In short: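 Fitness is the natural log of each genotype's generations divided by the wild type's. Generations were derived as OD-scaled log2 output/input frequency from 125 bp paired-end Illumina counts, weighting replicates by inverse variance. Pools of the tRNA-Arg(CCU) variant library, on a HIS3 centromeric plasmid in BY4742 lacking the chromosomal gene, grew ~6.5 generations (~26.5 h) in SC-HIS 1M NaCl at 37 °C after 4 generations in SC-HIS at 30 °C.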

Variant	yeast fitness (ln)
U2C C27U C46U C66A A69G A70U C71U	-0.387
U2C C27U C66U	-0.0757
G1A U2G G6U C27U C66U A70U	-0.386
G1A U2G G6U C27U C66U A70G	-0.357
U2C C27U A69G A70U	-0.175
U2C C27U A69G A70G	-0.0516
U2C C27U C66U A69G A70G	-0.185
U2C C27U C66U A69G A70U	-0.188
U2C C27U C46U C66A A70G	-0.137
U2C C27U C46U C66A A70U	-0.0366
U2C C27U C66A C71U	-0.146
G1A U2G G6U C27U C46U C66A A70U C71U	-0.0752
U2C C27U C66U A70U	-0.113
U2C C27U C66U A70G	-0.0659
U2C C27U A43C A70U	-0.152
U2C C27U A43C A70G	-0.0248
U2C C46U C66U A69G A70G C71U	-0.0462
U2C A43C C46U C71U	-0.193
G1A U2G G6U C27U C46U C66U A70U C71U	-0.334
U2C C66A C71U	-0.0382
U2C A43C C66A A70G C71U	-0.11

Variant	yeast fitness (ln)
U2C C46U A70U C71U	-0.0871
G1A U2G G6U C27U C66U C71U	-0.522
G1A U2G G6U C66A A69G A70G C71U	-0.325
G1A U2G G6U C27U C46U C66U A69G A70G C71U	-0.339
U2C C46U C66A A69G A70G C71U	-0.128
U2C A43C C46U A70G C71U	0.00238
U2C A43C C46U C66A C71U	-0.1
G1A U2G G6U C27U C66U A70U C71U	-0.434
U2C A43C A70G	-0.00562
U2C A43C A70U	-0.0907
U2C A43C A70U C71U	-0.102
U2C C27U A43C C46U C66A A69G A70U	-0.263
U2C C27U A43C C46U C66A A69G A70G	-0.0542
U2C A43C C66U A70U C71U	-0.424
U2C C66A A69G A70G	-0.0883
U2C C66A A69G A70U	-0.0958
U2C C27U C46U C66U A69G A70G C71U	-0.281
U2C C27U A43C C66U A69G A70U C71U	-0.476
G1A U2G G6U C46U A70U	-0.246
G1A U2G G6U C46U A70G	-0.282
U2C C27U C46U C66A C71U	-0.0945

Variant	yeast fitness (ln)
U2C C27U C46U A69G	-0.319
U2C A43C C66U A69G A70U C71U	-0.605
G1A U2G G6U C66A A70U C71U	-0.0122
U2C C27U C46U A69G C71U	-0.104
G1A U2G G6U C46U A69G A70U C71U	-0.279
G1A U2G G6U C46U C66U A69G A70G C71U	-0.244
G1A U2G G6U C27U C46U C66U A69G A70U C71U	-0.462
U2C A69G A70U C71U	-0.199
U2C C27U A43C C46U C66A A70G	-0.0421
U2C C27U A43C C46U C66A A70U	-0.0988
U2C C46U A69G A70G C71U	-0.0139
U2C C46U C66U A70U C71U	-0.155
U2C C27U A43C C46U C66U A69G C71U	-0.281
G1A U2G G6U C46U C66A A69G A70U C71U	-0.227
U2C C46U A69G	-0.0478
U2C C46U C66U C71U	-0.0488
U2C C27U C46U C66U A69G A70G	-0.0845
U2C C27U C46U C66U A69G A70U	-0.137
U2C C27U A43C C46U C66A A69G C71U	-0.41
U2C C27U C66U A69G C71U	-0.303
G1A U2G G6U C27U C46U C66U	-0.271

Variant	yeast fitness (ln)
G1A U2G G6U C27U C46U C66A	-0.2
U2C C27U C46U C66U A70G C71U	-0.075
U2C C27U C46U A69G A70U	-0.198
U2C C27U C46U A69G A70G	-0.0283
G1A U2G G6U C27U C71U	-0.358
U2C C27U	-0.0171
U2C C27U C66A A69G A70G C71U	-0.142
U2C A43C C46U A70U C71U	-0.0761
U2C C46U A70U	0.0104
U2C C46U A70G	0.000328
U2C C27U A43C C71U	-0.0796
U2C A43C C46U C66U A70U C71U	-0.198
U2C A43C C66A A69G A70G	-0.186
G1A U2G G6U C27U C46U C66U A69G C71U	-0.434
G1A U2G G6U C66U A70U	-0.211
G1A U2G G6U C66U A70G	-0.199
G1A U2G G6U C27U C46U C66A A70G C71U	-0.239
U2C C27U C66A A69G A70U	-0.119
U2C C27U C46U C71U	-0.268
U2C C27U A43C A69G	-0.0976
